Ecoli rRNA inh: reduced GFP signal of wild-type E. coli, primary screen, bacterial rRNA inhibitor project, GFP/RFP fluorescence, OD600, single point. GFP signal change (wild-type ribosome), % (test concentration not listed). 350,000 tested, 1.6% active. E. coli WT GFP vs humanized-ribosome RFP mutants, 24 h; active compounds read low; DMSO median 0, no signal -100;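 active means significant combined selectivity score with lowered wild-type GFP, culture density cut under 30%, mutant RFP and density less affected; inactive means any of these conditions unmet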
PglD inh: C. jejuni PglD acetyltransferase inhibitors, primary screen, biochemical, DTNB colorimetric, single point; UDP-N-acetylbacillosamine N-acetyltransferase PglD (Campylobacter jejuni); purified PglD enzyme, DTNB colorimetric CoA detection; inhibition, % at 12.5 µM; 360,000 tested, 0.098% active; AID 602405, 2012; in the data active means inhibition above about 16%, passing the limit was not always enough
DENV2 CPE rescue: inhibitors of DENV2 cytopathic effect, primary screen, cell-based, plate reader, single concentration; DENV2-infected cells, cytopathic effect rescue; CPE inhibition, % at 9.99 µM; 350,000 tested, 1.7% active; AID 651640, 2012; in the data active means CPE inhibition above about 20%, passing the limit was not always enough; tested in BHK-21 cells
HIV Env fusion: inhibitors of HIV-1 Env-driven cell-cell fusion, primary screen, HeLa-JRFL effector, CEM21 target cells, luciferase; inhibition, % at 12.3 µM; 360,000 tested, 1.1% active;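 active means mean replicate inhibition score of at least 50 and every replicate individually at or above 50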
FN deposit inh: inhibitors of fibronectin matrix deposition, primary screen, AH1F cells, Alexa488-fibronectin fluorescence, plate reader | AID 743247, 2014 | AH1F fibroblasts, overnight | 350,000 tested, 0.086% active | inhibition, % at 12.6 µM;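 active means mean inhibition across replicates of 30% or more, regardless of how many single replicates reach that level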
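Material: AH1F fibroblasts assembling fluorescent fibronectin matrix; amount: 10000 AH1F cells/well; medium: DMEM, 2% serum; reagent: Alexa488-fibronectin, 24 nM final in well; dosing: single compound dose, delivered by pin transfer; incubation: 1 h adhesion, overnight exposure; detection: fluorescence after three HBSS washes, excitation 485 nm, emission 525 nm; measure: fibronectin deposition inhibition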
PGC1a acetyl inh: inhibitors of PGC1a acetylation signal, primary screen, cell-based, U2OS, AlphaScreen, inhibitor mode | AlphaScreen anti-acetyl-lysine; with virally co-expressed GCN5 acetyltransferase | AID 651687, 2012 | inhibition, % at 15.6 µM | 350,000 tested, 0.17% active;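 active means every replicate shows inhibition of at least 40%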
Of the large screens only hits and unclear results are named; the others gave an inactive call; [ ] = another dose, or the depositor's remark. A selection: hits, their analogues and other compounds. The true share with any hit is near 3.5%.

CCn1c(C)cs/c1=N\S(=O)(=O)c1ccccc1	none
Nc1c(C(=O)NCc2ccco2)c2nc3ccccc3nc2n1CCc1ccccc1	Ecoli rRNA inh -28 (no result: PglD inh, PGC1a acetyl inh)
Cc1noc(C)c1S(=O)(=O)Nc1ccc2c(c1)C(=O)N([C@@H](C)CO)C[C@H](C)[C@@H](CN(C)C(=O)Nc1ccc(F)cc1)OCCCC[C@H](C)O2	none
C#CCN(Cc1ccco1)C(=O)c1nnc2c3ccccc3n(S(=O)(=O)c3ccc(C)cc3)c2n1	DENV2 CPE rescue 25 (no result: PglD inh, PGC1a acetyl inh)
N#Cc1ccc(-c2ccc([C@@H]3[C@@H]4CN(S(=O)(=O)c5ccc(-c6ccccc6)cc5)C[C@H]3N4)cc2)cc1	PGC1a acetyl inh 85 (no result: PglD inh, HIV Env fusion)
O=C([C@@H]1N[C@@H]2c3ccc(-c4ccccc4F)c(=O)n3C[C@@H]2[C@H]1CO)N1CCCCC1	none (no result: HIV Env fusion, FN deposit inh)
COc1ccc(S(=O)(=O)Nc2cccc3c2O[C@H](CN(C)Cc2ccccc2)[C@H](C)CN([C@@H](C)CO)C3=O)cc1	none (no result: FN deposit inh)
CC(C)NC(=O)N[C@@H]1CC[C@@H](CC(=O)NC2Cc3ccccc3C2)O[C@@H]1CO	none
Cc1cccc(NC(=O)Nc2ccc3c(c2)C(=O)N(C)[C@@H]2CC[C@@H](CC(=O)O)O[C@@H]2CO3)c1	none (no result: DENV2 CPE rescue)
C[C@H](CO)N1C[C@H](C)[C@@H](CN(C)Cc2ccc(C(=O)O)cc2)Oc2c(NS(=O)(=O)c3ccccc3)cccc2C1=O	none
C[C@@H]1CCCCO[C@H](CN(C)S(=O)(=O)c2ccccc2)[C@H](C)CN([C@H](C)CO)C(=O)c2cc(NS(=O)(=O)c3cn(C)cn3)ccc2O1	none
Cc1ccc2nc(SCC(=O)Nc3ccc(Cl)cc3)nc(=O)n2c1	none (no result: PGC1a acetyl inh)
CCc1ccc(C(=O)NNC(=O)CCN2CCN(Cc3ccccc3)CC2)cc1	none (no result: PglD inh)
CO[C@H]1CC[C@@H]2CCN(C)C(=O)[C@@H](C)N(C)C(=O)c3cccc(C#N)c3OC[C@H]1O2	none (no result: PGC1a acetyl inh)
CC(OC(=O)c1ccc(Cl)c(S(=O)(=O)Nc2ccc(F)cc2)c1)C(=O)NC(N)=O (centres undefined)	Ecoli rRNA inh -26
C[C@@H]1CN([C@H](C)CO)C(=O)c2cccc(NC(=O)C3CCCCC3)c2O[C@H]1CN(C)C(=O)Nc1ccc2c(c1)OCO2	none (no result: HIV Env fusion, FN deposit inh)
O=C(Nc1ccccc1F)N1CCCCN2[C@@H](CO)[C@H](c3ccc(C#Cc4ccccc4)cc3)[C@@H]2C1	none (no result: HIV Env fusion)
CCCC(=O)Nc1ccc2c(c1)C(=O)N(C)C[C@H](OC)[C@H](C)CN(CCC(F)(F)F)[C@@H](C)CO2	DENV2 CPE rescue 22
CCN(CC)S(=O)(=O)c1ccc(OC)c(NC(=O)c2cc([N+](=O)[O-])ccc2N2CCOCC2)c1	HIV Env fusion 67
Cc1noc(C)c1NC(=O)Nc1ccc2c(c1)C(=O)N([C@@H](C)CO)C[C@H](C)[C@H](CN(C)C(=O)NC1CCCCC1)OCCCC[C@@H](C)O2	DENV2 CPE rescue 29 (no result: FN deposit inh)
C[C@H](CO)N1C[C@H](C)[C@H](CN(C)S(=O)(=O)c2cccs2)Oc2ccc(NC(=O)Nc3ccc4c(c3)OCO4)cc2CC1=O	HIV Env fusion 99
Cc1cccc(S(=O)(=O)N2CC[C@@H]3[C@H](CO)N(C)c4ccc(-c5cccc(C#N)c5)cc4[C@@H]32)c1	none (no result: HIV Env fusion)
CNC(=O)C[C@H]1CC[C@@H]2[C@@H](COc3ccc(NC(=O)c4ccccc4Cl)cc3C(=O)N2C)O1	DENV2 CPE rescue 31 (no result: FN deposit inh)
COc1ccc(CN(C)C[C@@H]2OCCCC[C@H](C)Oc3ccc(NC(=O)CCC(F)(F)F)cc3C(=O)N([C@H](C)CO)C[C@H]2C)cc1	DENV2 CPE rescue 62 (no result: FN deposit inh)
COc1ccc(-c2cn(CC[C@@H]3CC[C@@H](NC(=O)CCN4CCCCC4)[C@H](CO)O3)nn2)cc1	none
Cc1ccc(C)c(N2CCN(C(=O)c3ccc(Cl)c(NC4=NC5CS(=O)(=O)CC5S4)c3)CC2)c1 (centres undefined)	DENV2 CPE rescue 28
CC(=O)N1[C@@H]2c3ccc(-c4ccccc4)c(=O)n3C[C@H]1[C@H](CO)[C@H]2C(=O)Nc1ccccc1	DENV2 CPE rescue 48 (no result: HIV Env fusion, FN deposit inh, PGC1a acetyl inh)
C[C@H]1CCCCO[C@@H](CN(C)C(=O)C2CCCCC2)[C@@H](C)CN([C@@H](C)CO)C(=O)c2cc(NC(=O)Nc3ccccc3)ccc2O1	HIV Env fusion 64[16.7 µM]
